Measured values published in ChEMBL document CHEMBL2046406 (J Med Chem, 2012).
The source made the active and inactive calls. No cut-off for these calls is given here.

Key:
Mu-type opioid receptor [1] = molecular target: T1, Mu-type opioid receptor (Homo sapiens, UniProt P35372); test: biochemical; type: cell-based, CHO
[2] = molecular target: T2, Kappa-type opioid receptor (Homo sapiens, UniProt P41145); test: biochemical; type: cell-based, CHO
[3] = molecular target: T3, Delta-type opioid receptor (Homo sapiens, UniProt P41143); test: Displacement of [3H]-naltrindole from human delta opioid receptor expressed in CHO cells after 3 hrs by scintillation counting; type: cell-based
Summary of the method: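 CHO membranes expressing human KOR or DOR incubated with radioligand and 12 compound concentrations in 1 mL 50 mM Tris-HCl, pH 7.5, at 25 °C. […] Nonspecific binding with 10 μM naloxone. Three experiments in triplicate.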

Homo sapiens [4] = species: Homo sapiens; test: Selectivity index, ratio of inhibition of human kappa opioid receptor to inhibition of human mu opioid receptor
Homo sapiens [5] = species: Homo sapiens; test: Selectivity index, ratio of inhibition of human delta opioid receptor to inhibition of human kappa opioid receptor
[6] = molecular target: T3, Delta-type opioid receptor; test: Displacement of [3H]-naltrindole from human delta opioid receptor expressed in CHO cells at 10 uM after 3 hrs by scintillation counting; type: cell-based
Homo sapiens [7] = species: Homo sapiens; test: Selectivity index, ratio of inhibition of human delta opioid receptor to inhibition of human mu opioid receptor
Mu-type opioid receptor [8] = molecular target: T1, Mu-type opioid receptor; test: Agonist activity at human mu opioid receptor expressed in CHO cells assessed as stimulation of […]GTPgammaS binding after 60 mins by scintillation counting relative to control; type: functional, cell-based
Mu-type opioid receptor [9] = molecular target: T1, Mu-type opioid receptor; test: Antagonist activity at human mu opioid receptor expressed in CHO cells assessed as inhibition of DAMGO-induced […]GTPgammaS binding after 60 mins by scintillation counting; type: functional, cell-based
Mu-type opioid receptor [10] = molecular target: T1, Mu-type opioid receptor; test: Antagonist activity at human mu opioid receptor expressed in CHO cells assessed as inhibition of DAMGO-induced […]GTPgammaS binding after 60 mins by scintillation counting relative to control; type: functional, cell-based
[11] = molecular target: T2, Kappa-type opioid receptor; test: Agonist activity at human kappa opioid receptor expressed in CHO cells assessed as stimulation of […]GTPgammaS binding after 60 mins by scintillation counting; type: functional, cell-based
[12] = molecular target: T2, Kappa-type opioid receptor; test: Agonist activity at human kappa opioid receptor expressed in CHO cells assessed as stimulation of […]GTPgammaS binding after 60 mins by scintillation counting relative to control; type: functional, cell-based
Summary of the method: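 Membranes from CHO cells stably expressing human KOR (15 μg protein per tube) or MOR (7.5 μg protein per tube). Nonspecific binding with 10 μM GTPγS. Filtration, then scintillation counting. Triplicate, at least three experiments.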

[13] = molecular target: T2, Kappa-type opioid receptor; test: Antagonist activity at human kappa opioid receptor expressed in CHO cells assessed as inhibition of U50488-induced […]GTPgammaS binding after 60 mins by scintillation counting; type: functional, cell-based
Summary of the method: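 κ antagonism: hKOR-CHO membranes incubated with compound plus 100 nM U50,488.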

Mu-type opioid receptor [14] = molecular target: T1, Mu-type opioid receptor; test: Agonist activity at human mu opioid receptor expressed in CHO cells assessed as stimulation of […]GTPgammaS binding after 60 mins by scintillation counting; type: functional, cell-based

T1 sequence (P35372 whole entry): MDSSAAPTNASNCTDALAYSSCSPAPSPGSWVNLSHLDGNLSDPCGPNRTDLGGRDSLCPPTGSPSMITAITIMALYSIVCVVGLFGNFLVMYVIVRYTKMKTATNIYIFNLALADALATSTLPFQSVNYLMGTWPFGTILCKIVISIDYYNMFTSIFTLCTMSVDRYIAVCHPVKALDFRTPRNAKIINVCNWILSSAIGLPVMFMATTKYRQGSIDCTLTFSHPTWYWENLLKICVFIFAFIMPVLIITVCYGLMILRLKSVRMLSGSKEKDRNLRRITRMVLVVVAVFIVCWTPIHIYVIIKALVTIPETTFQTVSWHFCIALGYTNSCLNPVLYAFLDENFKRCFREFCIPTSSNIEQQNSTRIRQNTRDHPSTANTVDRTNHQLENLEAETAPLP
T3 sequence (P41143 whole entry): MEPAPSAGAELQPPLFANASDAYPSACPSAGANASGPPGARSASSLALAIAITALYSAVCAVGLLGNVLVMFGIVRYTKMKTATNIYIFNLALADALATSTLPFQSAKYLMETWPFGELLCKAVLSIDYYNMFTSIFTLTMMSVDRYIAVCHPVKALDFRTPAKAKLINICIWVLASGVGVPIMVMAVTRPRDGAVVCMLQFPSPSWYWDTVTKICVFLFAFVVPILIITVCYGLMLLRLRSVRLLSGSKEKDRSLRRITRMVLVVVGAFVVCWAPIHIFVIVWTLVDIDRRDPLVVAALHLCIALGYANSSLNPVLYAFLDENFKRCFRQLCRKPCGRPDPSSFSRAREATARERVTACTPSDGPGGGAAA
T2 sequence (P41145 whole entry): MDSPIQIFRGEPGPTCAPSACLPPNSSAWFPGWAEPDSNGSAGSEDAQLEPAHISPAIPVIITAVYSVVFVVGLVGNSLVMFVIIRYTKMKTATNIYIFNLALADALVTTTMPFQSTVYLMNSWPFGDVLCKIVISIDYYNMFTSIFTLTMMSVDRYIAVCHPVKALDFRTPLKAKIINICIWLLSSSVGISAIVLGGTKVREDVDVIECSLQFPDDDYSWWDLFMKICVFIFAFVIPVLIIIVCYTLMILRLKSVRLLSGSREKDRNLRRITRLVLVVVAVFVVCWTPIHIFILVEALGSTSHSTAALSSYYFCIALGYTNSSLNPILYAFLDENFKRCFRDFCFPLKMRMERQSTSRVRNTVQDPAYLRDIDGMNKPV

SMILES	Ki (Mu-type opioid receptor [1]) [nM]	Ki [2] [nM]	Ki [3] [nM]	Selectivity ratio (Homo sapiens [4])	Selectivity ratio (Homo sapiens [5])	inhibition [6] [%]	Selectivity ratio (Homo sapiens [7])	Emax (Mu-type opioid receptor [8]) [%]	IC50 (Mu-type opioid receptor [9]; read-out: IC50) [nM]	Imax (Mu-type opioid receptor [10])	EC50 [11] [nM]	Emax [12] [%]	Activity [13]	EC50 (Mu-type opioid receptor [14]) [nM]	IC50 (Mu-type opioid receptor [9]; cho)
CN(Cc1cccc(O)c1)c1ccc2c(c1)[C@@]13CCCC[C@H]1[C@@H](C2)N(CC1CCC1)CC3	17	23	170	10	10										
COc1ccccc1CN(C)c1ccc2c(c1)[C@@]13CCCC[C@H]1[C@@H](C2)N(CC1CCC1)CC3	14	19	190	14	14										
CN1CC[C@]23c4c5ccc(NCc6ccc(O)cc6)c4O[C@H]2[C@@H](O)C=C[C@H]3[C@H]1C5	44	560		230		19	13								
c1cc2c(cc1CNc1ccc3c(c1)[C@@]14CCCC[C@H]1[C@@H](C3)N(CC1CC1)CC4)OCO2	0.17	0.53	20	120			3	18	0.21	72%	0.077	120	inactive		
CN(Cc1ccc(O)cc1)c1ccc2c(c1)[C@@]13CCCC[C@H]1[C@@H](C2)N(CC1CCC1)CC3	3.2	4.1	530	170	170										
c1ccc(CNc2ccc3c(c2)[C@@]24CCCC[C@H]2[C@@H](C3)N(CC2CC2)CC4)cc1				112	112										
Oc1ccccc1CNc1ccc2c(c1)[C@@]13CCCC[C@H]1[C@@H](C2)N(CC1CCC1)CC3	1.7	1.7	110	65	65			49	810	32%	47	130	inactive	38	
C[C@@H](NC(=O)[C@@H](N)Cc1ccc(O)cc1)C(=O)NCC(=O)N(C)[C@@H](Cc1ccccc1)C(=O)NCCO										inactive					
Oc1ccc(CNc2ccc3c(c2)[C@@]24CCCC[C@H]2[C@@H](C3)N(CC2CC2)CC4)cc1	0.28	0.27	13	44	44			19	7.6	80%	1.8	100	inactive		
Oc1cccc(CNc2ccc3c(c2)[C@@]24CCCC[C@H]2[C@@H](C3)N(CC2CCC2)CC4)c1	0.32	1.9	230	720			6	30	4.8	74%					
COc1ccccc1CNc1ccc2c3c1O[C@H]1[C@@H](O)C=C[C@H]4[C@@H](C2)N(C)CC[C@@]341		220				22				inactive					Not Active
Oc1ccc(CNc2ccc3c(c2)[C@@]24CCCC[C@H]2[C@@H](C3)N(CC2CCC2)CC4)cc1	0.35	2.3	120	340			7	38	75	56%	38	130	inactive	3.6	
COc1ccc(CN(C)c2ccc3c(c2)[C@@]24CCCC[C@H]2[C@@H](C3)N(CC2CCC2)CC4)cc1	9.5	8.5	290	34	34										
COc1ccccc1CNc1ccc2c(c1)[C@@]13CCCC[C@H]1[C@@H](C2)N(CC1CC1)CC3	1.2	1.3	160	130	130										
CN1CC[C@]23CCCC[C@H]2[C@H]1Cc1ccc(NCc2cccc(O)c2)cc13	0.42	10	720								230	140	inactive	6.5	Not Active
